ChEMBL document CHEMBL4014301, “Design, synthesis and evaluation of 4-substituted anthra[2,1-c][1,2,5]thiadiazole-6,11-dione derivatives as novel non-camptothecin topoisomerase I inhibitors” (Bioorg Med Chem Lett, 2017)
Converted amounts (≈) assume the structure as drawn. The source made the active and inactive calls. The calls are words filed in the database; no cut-off is given here.

Key:
[1] = biological target: T1, DNA topoisomerase 1 (Homo sapiens) (UniProt P11387); test: Inhibition of DNA topoisomerase 1 (unknown origin) assessed as reduction in supercoiled pBR322 plasmid DNA relaxation after 15 mins by ethidium bromide staining based agarose gel electrophoresis
T1 sequence (whole entry): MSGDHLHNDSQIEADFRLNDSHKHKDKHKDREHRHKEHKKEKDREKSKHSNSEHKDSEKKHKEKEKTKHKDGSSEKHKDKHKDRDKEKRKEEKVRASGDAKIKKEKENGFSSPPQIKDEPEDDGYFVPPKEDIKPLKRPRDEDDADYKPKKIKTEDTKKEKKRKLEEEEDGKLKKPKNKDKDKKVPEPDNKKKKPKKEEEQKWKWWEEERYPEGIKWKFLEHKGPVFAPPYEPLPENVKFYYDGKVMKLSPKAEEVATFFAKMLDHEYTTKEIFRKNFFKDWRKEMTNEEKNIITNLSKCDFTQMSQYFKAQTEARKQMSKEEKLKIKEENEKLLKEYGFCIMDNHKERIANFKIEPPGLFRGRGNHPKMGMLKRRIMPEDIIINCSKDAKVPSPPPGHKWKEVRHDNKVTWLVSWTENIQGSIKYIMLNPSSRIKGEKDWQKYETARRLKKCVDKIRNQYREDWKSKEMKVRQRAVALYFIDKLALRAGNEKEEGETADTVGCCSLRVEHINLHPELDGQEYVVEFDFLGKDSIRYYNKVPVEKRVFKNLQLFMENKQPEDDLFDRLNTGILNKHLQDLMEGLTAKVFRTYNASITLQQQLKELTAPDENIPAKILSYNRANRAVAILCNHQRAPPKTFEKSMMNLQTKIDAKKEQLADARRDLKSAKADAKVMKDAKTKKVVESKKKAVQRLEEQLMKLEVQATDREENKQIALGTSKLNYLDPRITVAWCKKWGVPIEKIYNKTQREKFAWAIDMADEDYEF
Procedure, shortened: (§1)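 Supercoiled pBR322 plasmid incubated with Top1, with or without compound at 1, 10 and 100 µM. Relaxation inhibition read from agarose gel bands.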

A549 = test: Antiproliferative activity against human A549 cells after 72 hrs by MTT assay; assay type: functional, cell-based; settings: Homo sapiens, A549, 72 h
[2] = biological target: T1, DNA topoisomerase 1 (Homo sapiens); test: Inhibition of DNA topoisomerase-1 (unknown origin) mediated DNA relaxation assessed as DNA intercalation at 100 uM using supercoiled pBR322 plasmid DNA as substrate after 60 mins by ethidium bromide staining based agarose gel electrophoresis
Procedure, shortened: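 Unwinding assay with excess Top1 acting on supercoiled pBR322 in the presence of compound at 100 µM. Ethidium bromide at 1 µg/mL used as intercalator reference. Compound removed by phenol extraction after relaxation. Nicked, relaxed and supercoiled forms resolved on gel.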

HCT-116 [3] = test: Cell cycle arrest in human HCT116 cells assessed as accumulation at G2 phase at 5 uM after 36 hrs by propidium iodide staining-based flow cytometry (reference value: 21%); assay type: functional
HCT-116 [4] = test: Cell cycle arrest in human HCT116 cells assessed as accumulation at G2 phase at 5 uM after 12 hrs by propidium iodide staining-based flow cytometry (reference value: 19%); assay type: functional
[5] = biological target: T1, DNA topoisomerase 1 (Homo sapiens); test: Inhibition of DNA topoisomerase 1 (unknown origin) assessed as reduction in supercoiled pBR322 plasmid DNA relaxation at 1 uM after 15 mins by ethidium bromide staining based agarose gel electrophoresis; procedure, shortened: as §1
[6] = Solubility of the compound; assay type: physicochemical
ZR-75-30 = test: Antiproliferative activity against human ZR-7530 cells after 72 hrs by MTT assay; assay type: functional, cell-based; settings: Homo sapiens, ZR-75-30, 72 h
[7] = biological target: T1, DNA topoisomerase 1 (Homo sapiens); test: Inhibition of DNA topoisomerase 1 (unknown origin) assessed as reduction in supercoiled pBR322 plasmid DNA relaxation at 100 uM after 15 mins by ethidium bromide staining based agarose gel electrophoresis; procedure, shortened: as §1
HCT-116 [8] = test: Antiproliferative activity against human HCT116 cells after 72 hrs by MTT assay; assay type: functional, cell-based; settings: Homo sapiens, HCT-116, 72 h
[9] = biological target: T1, DNA topoisomerase 1 (Homo sapiens); test: Inhibition of DNA topoisomerase-1 (unknown origin) mediated DNA relaxation assessed as DNA intercalation at 1 ug/ml using supercoiled pBR322 plasmid DNA as substrate after 60 mins by ethidium bromide staining based agarose gel electrophoresis
Procedure, shortened: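 Top1 unwinding assay for DNA intercalation: supercoiled pBR322 plasmid treated with excess Top1 in presence of compounds (100 µM), with ethidium bromide (1 µg/mL) as intercalator control; compounds removed by phenol extraction after relaxation. Nicked, relaxed and supercoiled DNA forms resolved on gel.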

Structure (SMILES) | inhibition [1] | IC50 (A549) [µM] | inhibition [2] | Activity (HCT-116 [3]) [%] | Activity (HCT-116 [4]) [%] | inhibition [5] | solubility [6] [µg/mL] | IC50 (ZR-75-30) [µM] | inhibition [7] | IC50 (HCT-116 [8]) [µM] | inhibition [9]
CC(=O)N1CCN(c2cc3c(c4nsnc24)C(=O)c2ccccc2C3=O)CC1 | Dose-dependent effect | 17 | Active | 56 | 34 | Active | 7.98 (≈ 20.3 µM) | 0.42 | Active | 0.52 | 
Cc1ccc(S(=O)(=O)c2cc3c(c4nsnc24)C(=O)c2ccccc2C3=O)cc1 |  | 50 |  |  |  |  | 0.14 (≈ 0.333 µM) | 90 |  | 84 | 
CC[n+]1c(-c2ccccc2)c2cc(N)ccc2c2ccc(N)cc21 |  |  |  |  |  |  |  |  |  |  | Active
